# Hck Nef HTS: blocks Nef-activated human Hck kinase | AID 463187 | 220,000 tested, 0.68% active | P08631 | Recombinant Hck-YEEI plus Nef, Z-Lyte FRET kinase assay | inhibition, % at 20 µM;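 active = Hck-Nef kinase inhibition above about 50%, limit read from the data; inactive = inhibition below that limit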;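 note: 0% = DMSO with Hck plus Nef and 100% = Hck alone without Nef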
# Target sequence (P08631 whole entry, looked up): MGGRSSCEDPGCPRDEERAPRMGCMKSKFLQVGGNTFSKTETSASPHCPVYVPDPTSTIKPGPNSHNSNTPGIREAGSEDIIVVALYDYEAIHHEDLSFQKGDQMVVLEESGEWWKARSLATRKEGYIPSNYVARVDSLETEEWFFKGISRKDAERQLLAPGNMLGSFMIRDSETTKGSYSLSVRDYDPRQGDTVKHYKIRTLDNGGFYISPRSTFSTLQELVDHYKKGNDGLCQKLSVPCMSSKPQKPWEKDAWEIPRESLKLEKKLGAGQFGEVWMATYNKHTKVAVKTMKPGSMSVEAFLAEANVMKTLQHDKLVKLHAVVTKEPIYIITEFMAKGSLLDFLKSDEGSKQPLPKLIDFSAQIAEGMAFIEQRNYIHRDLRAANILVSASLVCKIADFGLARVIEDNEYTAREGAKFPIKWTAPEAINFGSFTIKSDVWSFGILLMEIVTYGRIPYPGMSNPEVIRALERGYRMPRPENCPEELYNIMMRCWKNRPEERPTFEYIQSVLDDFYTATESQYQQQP
# Runt-SMMHC FRET: inhibitors of human RUNX1 Runt domain binding to CBFb-SMMHC; Cerulean-Runt/Venus-CBFb-SMMHC FRET ratio 530/480, 1 h; inhibition, % at 20 µM; 220,000 tested, 0.74% active;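 active = mean inhibition across duplicate retests at 20 µM reaching about 50%, limit read from the data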;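 note: 0% = DMSO wells and 100% = wells with excess untagged CBFb-SMMHC; inhibitors lower the FRET ratio by blocking Runt binding to CBFb-SMMHC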
# RanGTP-Imp inh: disruptors of Ran-importin-beta complex formation – biochemical, FRET, CFP-Ran, YFP-importin-beta, homogeneous, primary screen. cell-free CFP-Ran/YFP-importin-beta FRET ratio. inhibition, % (concentration not given with the values). 300,000 tested, 1.1% active. AID 2216;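 active = more than half of the replicate wells show a fall in the fluorescence ratio signal beyond about 16%, limit read from the data, passing the limit was not always enough; inconclusive = exactly half of the replicate wells pass the set limit; inactive = fewer than half of replicates pass the limit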;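 note: 0% = DMSO wells and 100% = Ran loaded with GDP instead of GTP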
# Runt-CBFb FRET: Runt domain-CBFb interaction inhibition. inhibition, % at 20 µM. 220,000 tested, 0.46% active. Q01196+Q13951. Cerulean-Runt/Venus-CBFb FRET ratio 530/480, 1 h;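 active = inhibition over about 50% at 20 µM in the single-dose screen, limit read from the data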;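 note: 0% = DMSO wells and 100% = excess unlabeled CBFb competitor control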
#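 Assay system: Cerulean-Runt domain fusion protein, energy donor; Signal: fluorescence energy transfer, 422 nm excitation, 530/480 nm emission; Timing: 1 h compound exposure, room temperature; Control set: unlabeled CBFb; Medium: Tris buffer pH 7.5 with salts and BSA; Compound: single test concentration of 20 µM, 1% DMSO final; Probe or stimulus: Venus-CBFb 100 nM.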
# Numbers without * were called inactive; ? = inconclusive; nt = no result given. This is a sample that favours compounds with a hit; in the whole collection about 1.9% have one here.
SMILES,Hck Nef HTS,Runt-SMMHC FRET,RanGTP-Imp inh,Runt-CBFb FRET
COCCCN1C2=C(C(=O)CC(C)(C)C2)C(c2ccc(O)c(OC)c2)C2=C1CC(C)(C)CC2=O,nt,nt,0,nt
CCOc1cccc(C2C(C#N)=C(N)Oc3cc(C)n(Cc4ccccn4)c(=O)c32)c1OCC (stereo unspecified),0,-8,4,-3
CN(C)CCCNc1c2c(nc3cc(-c4cccc(F)c4)nn13)CCC2,15,2,27*,0
CCCNC(=O)c1ccc(COc2ccc(CCC)cc2OC)o1,nt,nt,4,nt
Cc1ccc2cc3c(NC(=O)CC(C)C)nn(C)c3nc2c1,9,-1,4,4
Cc1ncc(CO)c(/C=N/NC(=S)Nc2cccc(Cl)c2)c1O,-61,30,5,15
C=CCc1cccc(/C=N/NC(=O)c2ccccc2OC)c1O,8,2,39*,2
O=C1/C(=C/c2ccc([N+](=O)[O-])cc2)CCC1C1CCCC1 (stereo unspecified),nt,nt,0,nt
COCCCn1c(CCC(=O)O)ccc1-c1cccs1,15,126*,55*,22
COc1ccc(Cn2c(O)c(C=Nc3ccc(O)cc3)c3ccccc3c2=O)cc1,-1,9,30*,-175
C=CCSc1nc(N2CCOCC2)c2c(c1C#N)CC(C)(C)N(C)C2,19,12,?,16
COc1ccc(Cn2c(-c3ccccc3)nc3c(c(=O)c4ccccc4n3C)c2=O)cc1,21,-12,5,-6
CC(C)c1[nH]nc2c1C1(CCN(Cc3ccccc3)CC1)C(C#N)=C(N)O2,1,59*,21*,50
Cc1ccc2[nH]c(C(F)(F)F)cc(=O)c2c1,-2,-1,5,0
Cc1ccc(-n2c(N)c(C(=O)Nc3ccccc3F)sc2=S)cc1C,-10,3,-8,4
COc1cc2c(cc1NC(=O)C(C)OC(=O)c1ccc(S(=O)(=O)Nc3ccccc3Cl)cc1)oc1ccccc12 (stereo unspecified),13,-13,-1,-7
CC(C)(C)C(=O)Nc1sc2c(c1C#N)CCN(Cc1ccccc1)C2,nt,nt,150*,nt
O=C(CCN1C(=O)/C(=C/c2ccc(Cl)cc2)SC1=S)Nc1cccc(C(=O)O)c1,nt,nt,1,nt
Cc1ccccc1N1CCN(C2CCCN(C(=O)CCc3c(C)noc3C)C2)CC1 (stereo unspecified),nt,nt,4,nt
Fc1cccc(NC(=S)NNc2ccccc2)c1,nt,nt,0,nt
COc1nc(N)c(S(=O)(=O)c2ccccc2)cc1C#N,5,99*,12,40
CC(=O)Nc1ccc(Cl)cc1C1COC(=O)C1=N (stereo unspecified),12,-8,19*,-6
S=c1[nH]cc(-c2ccccc2)n1-c1ccccc1Cl,12,32,-1,12
O/C=c1\ccc2cccc3nc(C(F)(F)F)nc1c23,nt,nt,4,nt
Cc1ccc(-c2onc3ccc(C=O)cc23)cc1,1,-7,23*,-1
SMILES,Hck Nef HTS,Runt-SMMHC FRET,RanGTP-Imp inh,Runt-CBFb FRET
COc1cc2ccc(=O)oc2c(O)c1OCC=C(C)C,9,62*,9,61*
CCN1/C(=C2/OC(=S)N(C)C2=O)Sc2ccccc21,0,40,nt,16
N#Cc1c(N)n(-c2ccccc2N)c2nc3ccccc3nc12,24,7,3,9
Nc1ccc(C(=O)Nc2ccco2)cc1,5,-1,37*,-2
CC1CCCN(S(=O)(=O)c2ccc3[nH]c4c(c3c2)CCCC4)C1 (stereo unspecified),nt,nt,2,nt
CCOC(=O)c1c(/N=C/c2ccccc2O)sc2c1CCC2,-1,40,-1,21
Cc1cccc(C(=O)Nc2ccnc(-c3ccncc3)n2)c1,22,-2,-5,1
Cc1cccc2nc(CSc3nc4ccccc4[nH]3)cn12,15,0,4,71*
COCCNCC(=O)Nc1nc(C)cs1,-29,1,nt,1
Cc1cccn2c(=O)c3cc(C(=O)NCC4CCCO4)c(=N)n(CCN4CCOCC4)c3nc12 (stereo unspecified),12,79*,106*,125*
Cc1cccc2cc(C#N)c(NCCNS(=O)(=O)c3ccccc3)nc12,22,58*,13,26
CCOC(=O)N1CCN(C(=O)c2ccc(CS(=O)c3ccccc3)o2)CC1 (stereo unspecified),nt,nt,2,nt
COc1cccc(OCC(=O)Nc2ccccc2C(=O)Nc2ccc(C(=O)O)cc2)c1,nt,nt,2,nt
COc1ccc(-n2c(NC(=O)c3ccc(Br)o3)c(C#N)c3nc4ccccc4nc32)cc1,18,44,155*,88*
COc1ccc(NC(=O)c2cc3cc(OC)ccc3oc2=N)cc1,-5,8,0,4
Cc1c(NC(=O)C(C)OC(=O)/C=C/c2ccc3c(c2)OCO3)c(=O)n(-c2ccccc2)n1C (stereo unspecified),3,-1,-1,-1
O=C(O)CCc1ccc(-c2cccs2)n1CC1CCCO1 (stereo unspecified),18,86*,18*,32
CC(=O)Oc1c(-c2ccco2)oc2ccccc2c1=O,-118,92*,13,20
CCOC(=O)/C=C1\SCC(=O)N1CC(=O)Nc1ccccc1OC(F)F,0,-4,150*,-3
O=c1c2ccccc2c(C=Nc2ccc(O)cc2)c(O)n1Cc1ccccc1,18,-79,33*,-80
CN1/C(=C\C(=O)c2ccco2)C(C)(C)c2ccccc21,33,79*,8,9
C/C(=N/NC(=O)c1ccncc1)c1cc2ccc(O)cc2oc1=O,5,63*,nt,19
COC(=O)c1c(NC(=O)C(C)C)sc2c1CCN(Cc1ccccc1)C2,nt,nt,54*,nt
CCOC(=O)c1cc2c(=O)n3ccccc3nc2n(C(C)C)c1=NC(=O)c1c(-c2ccccc2Cl)noc1C,8,88*,1,82*
CCOC(=O)CSc1nc(N2CCOCC2)c2c(c1C#N)CC(C)(C)N(C)C2,0,84*,19*,60*
N#Cc1c(-c2ccccc2)cc2nc3ccccc3n2c1N,5,10,17*,7

# Screening data from PubChem.
